Screening results: PubChem, The Scripps Research Institute Molecular Screening Center
In the library only some 4.5% were active in any assay of this set; here they are far more common.
OX1R antag-1: antagonists of human orexin 1 receptor (OX1R). OX1R-expressing cells, FRET antagonist read-out. inhibition, % at 6.6 µM. hit rate 1.8% among 330,000. AID 485270, 2010; in the data active means inhibition mostly above about 38%, no sharp cut-off; inactive means mostly below about 40%;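 further: 0% = agonist challenge alone and 100% = reference antagonist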
Target sequence (O43613 whole entry, looked up): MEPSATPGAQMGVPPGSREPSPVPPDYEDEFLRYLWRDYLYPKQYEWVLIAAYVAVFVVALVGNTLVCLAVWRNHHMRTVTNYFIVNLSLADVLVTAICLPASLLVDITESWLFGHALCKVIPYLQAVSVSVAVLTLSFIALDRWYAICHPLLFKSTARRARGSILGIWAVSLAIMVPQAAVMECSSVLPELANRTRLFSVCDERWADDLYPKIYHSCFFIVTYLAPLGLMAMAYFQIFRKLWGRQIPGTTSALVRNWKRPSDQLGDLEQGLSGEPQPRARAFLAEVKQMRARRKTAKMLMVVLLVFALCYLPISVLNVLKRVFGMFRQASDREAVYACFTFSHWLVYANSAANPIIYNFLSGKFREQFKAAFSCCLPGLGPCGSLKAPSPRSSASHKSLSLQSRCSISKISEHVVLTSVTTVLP
GPR7 antag: GPR7 receptor antagonists, primary screen, cell-based, fluorescence, single concentration | GPR7-expressing cells, fluorescence antagonist assay | Neuropeptides B/W receptor type 1 (Homo sapiens), P48145 | AID 1861, 2009 | inhibition, % at 4.4 µM | hit rate 1.1% among 290,000; in the data active means inhibition above about 16%, passing the limit was not always enough;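 further: cells stimulated with the agonist NPW; 0% = agonist with vehicle and 100% = vehicle without agonist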
TAAR1 antag: human TAAR1 antagonists, primary screen, Fluo-8 calcium fluorescence, CHO RD-HGA16 cells; antagonist; AID 624466, 2012; hit rate 1.5% among 360,000; inhibition, % at 3 µM;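 active means inhibition above a per-plate cutoff, the mean inhibition of test compounds on that plate plus 3 SD, cut at about 49% in these data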;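 further: 0% = DMSO plus EC80 beta-PEA response and 100% = DMSO alone without agonist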
Target sequence (Q96RJ0 whole entry, looked up): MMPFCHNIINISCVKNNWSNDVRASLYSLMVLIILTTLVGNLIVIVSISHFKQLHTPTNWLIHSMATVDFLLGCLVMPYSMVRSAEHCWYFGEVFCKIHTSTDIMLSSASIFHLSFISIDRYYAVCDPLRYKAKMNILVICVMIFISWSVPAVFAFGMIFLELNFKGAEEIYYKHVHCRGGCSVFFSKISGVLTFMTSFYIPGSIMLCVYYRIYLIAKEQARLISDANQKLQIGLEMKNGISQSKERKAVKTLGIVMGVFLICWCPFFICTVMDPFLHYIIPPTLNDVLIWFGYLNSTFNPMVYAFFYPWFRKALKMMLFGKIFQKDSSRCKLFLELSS
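Test system – hTAAR1-expressing CHO RD-HGA16 cells, Gα16-coupled · Also added – β-PEA at EC80 concentration, post-compound challenge · Compound – 3 µM, single point · Incubation – dye loading 75 min at 37 °C, then 30 min room temperature · Measured by – Fluo-8 intracellular calcium dye fluorescence, real-time kinetic reads · Benchmarks – vehicle and agonist controls · Replicates – singlicate, one well per test compound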
OX1R antag-2: OX1R (HCRTR1) antagonists, primary screen, fluorescence, CHO/OX1R cells, Fluo-8 calcium, orexin A | Orexin/Hypocretin receptor type 1 (Homo sapiens), O43613 | Fluo-8 calcium fluorescence | inhibition, % at 5 µM | hit rate 0.43% among 330,000 | AID 434989, 2010;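 active means inhibition above its plate's threshold, mean inhibition of all tested compounds on the plate plus 3 SD, cut at about 37% in these data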;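 further: 0% = orexin A challenge wells and 100% = SB-334867-A antagonist wells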
TAAR1 agonist: human TAAR1 agonists, primary screen, Fluo-8 calcium fluorescence, CHO RD-HGA16 cells | vehicle wells 0%, saturating PEA agonist 100% | activation, % at 3 µM | hit rate 0.99% among 360,000 | AID 624467, 2012;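 active means activation above the mean activation of all test compounds in the run plus 3 SD, cut at about 38% in these data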
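test system = CHO RD-HGA16 cells carrying human TAAR1 plus Gα16 | schedule = 17-24 h seeding, 75 min 37 °C dye, 30 min RT | compound dosing = 3 µM single concentration | control set = DMSO and PEA EC100 | replicates = n 1 | signal = Fluo-8 fluorescence, 5 s baseline then 140 s kinetic read | measure = percent activation vs PEA EC100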
CHO parental Ca: ATP-evoked calcium signal inhibitors, parental CHO, primary screen, counter-screen for OX1R antagonist project, cell-based, fluorescence, Fluo-8 calcium dye. hit rate 0.63% among 330,000. parental CHO-K1, ATP-induced calcium, Fluo-8 fluorescence. inhibition, % at 5.6 µM;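 active means inhibition above that plate's mean sample inhibition plus 3 SD, cut at about 26% in these data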;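 further: 0% = ATP-challenged DMSO wells and 100% = DMSO wells without ATP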
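Material – parental CHO cells · Reagent – ATP stimulus · Compound – single nominal dose of 5.6 µM per compound · Detection – Fluo-8 fluorescence · Read-out basis – percent inhibition of calcium signal · Controls – ATP-challenged DMSO wells low, unchallenged DMSO wells high · Repeats – no replicates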
GPR7 antag cf: GPR7 receptor antagonists, confirmation, cell-based, fluorescence, single concentration; shares compounds with GPR7 antag; AID 1952, 2009; hit rate 52% among 2,400; GPR7-expressing cells, calcium fluorescence antagonist mode; inhibition, % at 4.4 µM; in the data active means inhibition above about 24%;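 further: stimulated with the GPR7 agonist NPW; 0% = agonist plus vehicle and 100% = vehicle alone without agonist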
MCHR1 antag: MCHR1 antagonists in cells, counter-screen for GPR7 antagonist project, cell-based, fluorescence, human; shares compounds with GPR7 antag; MCHR1-expressing cells, fluorescence antagonist assay; inhibition, % at 4.4 µM; hit rate 62% among 2,400; AID 2148, 2009;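 further: 0% = vehicle with agonist and 100% = vehicle without agonist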
nonsel antag count: nonselective antagonists in TAAR1 counter-screen cells, counter-screen for hTAAR1 antagonist project, cell-based, fluorescence, calcium | hit rate 77% among 2,400 | shares compounds with TAAR1 antag | counterscreen cell line, antagonist mode | inhibition, % at 3 µM;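 further: CHO-Ga16 host cells stimulated with ATP at an EC80 level; 0% = agonist EC80 plus vehicle and 100% = vehicle without agonist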
TAAR1 antag conf: human TAAR1 antagonists, retest of hits, confirmation, cell-based, fluorescence | shares compounds with TAAR1 antag | TAAR1-expressing cells, fluorescence antagonist read-out | inhibition, % at 3 µM | hit rate 40% among 2,400; in the data active means inhibition above about 49%;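 further: CHO-Ga16 host cells challenged with agonist PEA near its EC80; 0% = agonist at EC80 plus vehicle and 100% = vehicle with no agonist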
Ga16 ag counter-1: calcium activation in Ga16-expressing cells, counter-screen for TAAR1 antagonist project, cell-based, fluorescence; shares compounds with TAAR1 antag; agonist counterscreen; activation, % at 3 µM; hit rate 18% among 2,400; AID 651953, 2012; in the data active means activation above about 12%;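 further: 0% = vehicle wells and 100% = saturating stimulus response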
TAAR1 ag counter: TAAR1 activation by candidate antagonists – cell-based, fluorescence, counter-screen for TAAR1 antagonist project; hTAAR1 cell line, agonist mode; hit rate 2% among 2,400; shares compounds with TAAR1 antag; activation, % at 3 µM; AID 651955, 2012; in the data active means activation above about 37%;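 further: CHO cells stably expressing TAAR1 with calcium dye readout; 0% = DMSO vehicle and 100% = full agonist response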
TAAR1 ag conf: human TAAR1 agonists, retest of hits, confirmation, Fluo-8 calcium fluorescence, CHO RD-HGA16 cells; shares compounds with TAAR1 agonist; scaled: DMSO 0%, maximal phenethylamine 100%; activation, % at 3 µM; hit rate 82% among 2,400; AID 651783, 2012;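 active means activation above a cutoff set at the run's mean compound activation plus 3 SD, cut at about 39% in these data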
Ga16 ag counter-2: nonselective calcium mobilization agonists, CHO-Ga16 cells, counter-screen for hTAAR1 agonist project, cell-based, fluorescence, CHO-Ga16 parental line; activation, % at 3 µM; shares compounds with TAAR1 agonist; Fluo-8 calcium fluorescence; normalized to maximal ATP response, DMSO zero; hit rate 50% among 2,400;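 active means activation above the run cutoff, the mean activation over all tested wells plus 3 SD, cut at about 12% in these data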;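 further: 0% = DMSO wells and 100% = maximal ATP response on the peak over basal ratio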
TAAR1 desensitize: TAAR1 desensitization by agonist hits, confirmation, counter-screen for TAAR1 agonist project, cell-based, fluorescence, tachyphylaxis. hit rate 46% among 2,400. AID 651951, 2012. shares compounds with TAAR1 agonist. CHO RD-HGA16 hTAAR1, Fluo-8 calcium, beta-PEA response inhibition. inhibition, % at 3 µM;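 active means inhibition above the run cutoff, the mean inhibition of all test compounds plus 3 SD, cut at about 49% in these data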;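 further: beta-PEA stimulus applied at its EC80; loss of beta-PEA calcium signal after compound pretreatment read as receptor desensitization; 0% = DMSO with beta-PEA at EC80 and 100% = DMSO alone without agonist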
Ga16 antag count: inhibition of ATP-evoked calcium response in CHO-Ga16 cells, counter-screen for TAAR1 agonist project, cell-based, fluorescence. shares compounds with TAAR1 agonist. CHO-Ga16 ATP-induced calcium, Fluo-8 fluorescence. inhibition, % at 3 µM. AID 651952, 2012. hit rate 39% among 2,400;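 active means inhibition above the plate's mean compound inhibition plus 3 SD, computed per plate, cut at about 22% in these data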;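 further: 0% = EC80 ATP with DMSO and 100% = DMSO wells without ATP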
* hit, by the source's call; . = no result given. Unless noted, no stated cut-off is given here; in the data, active means inhibition above about 22%; inactive means the rest.

SMILES | OX1R antag-1 | GPR7 antag | TAAR1 antag | OX1R antag-2 | TAAR1 agonist | CHO parental Ca | GPR7 antag cf | MCHR1 antag | nonsel antag count | TAAR1 antag conf | Ga16 ag counter-1 | TAAR1 ag counter | others
Cc1ccc2ccccc2c1C(O)c1ncc(-c2ccc(F)cc2)[nH]1 (configuration not stated) | . | . | -8 | . | 6 | . | . | . | . | . | . | .
O=C(Nc1nc(-c2ccccc2)cs1)c1ccccc1NS(=O)(=O)c1ccc(F)cc1 | 94* | 24* | 70* | 64* | 4 | 57* | 42* | 60* | 58* | 68* | 10 | 4
CCN1CCN(Cc2ccc(NC(=O)c3ccc(C)c(NC(=O)C(=O)c4c[nH]c5ccccc45)c3)cc2C(F)(F)F)CC1 | 46 | 36* | 79* | 9 | 21 | 22 | 61* | 74* | 46* | 47 | 11 | 10
COc1ccc(C(=O)CCC(=O)N2CCN(c3ccc(C)cc3)C(C)C2)cc1 (configuration not stated) | 12 | -6 | -48 | -45 | -2 | -19 | . | . | . | . | . | .
CN(c1ccc(NC(=O)CCc2c[nH]c3ccccc23)cc1)c1ccccn1 | . | . | 37 | . | 14 | . | . | . | . | . | . | .
O=C(NC1CCCc2ccccc21)c1cccc(S(=O)(=O)N2CCN(c3ccccc3)CC2)c1 (configuration not stated) | 4 | 45* | -5 | 17 | 47* | -1 | 62* | 43* | . | . | . | . | TAAR1 ag conf=30;Ga16 ag counter-2=11;TAAR1 desensitize=26;Ga16 antag count=21*
Cc1c(C(=O)N2CCN(Cc3ccc4c(c3)OCO4)CC2)sc2ncnc(N3CCN(c4ccccc4F)CC3)c12 | 8 | 75* | 77* | -13 | 4 | -12 | 55* | 82* | 34* | 50* | 8 | 5
Cc1ccccc1NC(=O)CN1CCc2ccccc2C1 | 12 | -6 | -20 | 10 | 16 | 4 | . | . | . | . | . | .
COc1ccc(C2CC(=O)C(c3ccc(C(C)=O)cc3)=CN2Cc2ccccc2)cc1 (configuration not stated) | . | . | -7 | . | -2 | . | . | . | . | . | . | .
O=C(COc1cccc(NC(=O)c2cccc([N+](=O)[O-])c2)c1)c1ccc(F)cc1 | 22 | 29* | 78* | 1 | 27 | 0 | 35* | 70* | 38* | 58* | 12* | 20
CSc1ccc(Cn2nnc(C(=O)NCc3ccccc3)c2N)cc1 | 2 | 37* | 75* | 25 | 98* | 5 | 57* | 52* | . | . | . | . | TAAR1 ag conf=105*;Ga16 ag counter-2=48*;TAAR1 desensitize=60*;Ga16 antag count=41*
Cc1ccc(CCNC(=O)CCS(=O)(=O)c2ccc3c(c2)oc(=O)n3C)cc1 | 3 | 8 | -29 | -29 | 3 | -19 | . | . | . | . | . | .
CC[C@@H](C(=O)[C@@H](C)[C@@H](O)[C@H](C)CCc1ccc(C)c(O)c1C(=O)O)[C@H]1O[C@](CC)([C@H]2CC[C@](O)(CC)[C@H](C)O2)C[C@@H]1C | 25 | 48* | 67* | 40* | 76* | 39* | 48* | 38* | . | . | . | . | TAAR1 ag conf=73*;Ga16 ag counter-2=65*;TAAR1 desensitize=73*;Ga16 antag count=52*
Cc1ccccc1CN1CCc2c(OCC(=O)N3CCCc4ccccc43)cccc2C1=O | 28 | 22* | 72* | 12 | 12 | -2 | 31* | 60* | 41* | 54* | 11 | 8
Cc1ccc(C(=O)CCC(=O)Nc2ccc(Cl)c(S(=O)(=O)Nc3cccc(Cl)c3)c2)cc1 | 4 | 5 | -9 | -17 | 4 | -17 | . | . | . | . | . | .
Cc1cc(C)cc(NC(=O)Nc2ccc3c(c2)N(C)C(=O)CS3)c1 | 22 | 25* | 82* | 11 | 7 | 34* | 30* | 76* | 43* | 51* | 11 | 7
O=[N+]([O-])c1ccc(CN2CC(N3CCN(CC4CC4)CC3)CS2(=O)=O)cc1 (configuration not stated) | . | . | -17 | . | 4 | . | . | . | . | . | . | .
CCCCc1ccc(N/C(N)=N/c2nc(C)cc(C)n2)cc1 | 24 | 97* | 107* | 89* | 161* | 70* | 93* | 103* | . | . | . | . | TAAR1 ag conf=131*;Ga16 ag counter-2=90*;TAAR1 desensitize=107*;Ga16 antag count=96*
CCOC(=O)/C(=C/C=C1\Sc2cc(C)c(C)cc2N1CC)C(C)=O | . | 24* | 107* | . | 378* | . | 38* | 76* | . | . | . | . | TAAR1 ag conf=160*;Ga16 ag counter-2=126*;TAAR1 desensitize=91*;Ga16 antag count=84*
CCOC(=O)N1CCN(C(=O)CS(=O)Cc2nc(-c3ccc(OC)c(OC)c3)oc2C)CC1 (configuration not stated) | 10 | 10 | -12 | -10 | 1 | -17 | . | . | . | . | . | .
O=C(CSc1nnc(SCc2ccccc2)s1)N/N=C/c1c[nH]c2ccccc12 | . | 2 | 0 | . | 5 | . | . | . | . | . | . | .
O=C(Nc1cccc(Cl)c1)Nc1nccs1 | 18 | 14 | 4 | -4 | 31 | -4 | . | . | . | . | . | .
